In general, IC50 refers to the point on the concentration scale where inhibition reaches its midpoint.

Bounds are passed on as bounds.

The subject of the experiment is HepG2. Kind of experiment: Antiproliferative activity against human HepG2 cells after 48 hrs by MTT assay. The format is functional, cell-based. The note with it: HepG2, 48 h. Summed up:
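HepG2 exposed to compounds for 48 h; MTT readout; camptothecin positive control; IC50 calculated; mean ± SD of three independent experiments, each in triplicate.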
(Tetrazolium dyes change colour on reduction, which living cells bring about.)

Consider `COc1cc(Cn2cc(/C=C3\CC[C@@H]4[C@H]5CCCN6CCC[C@H](CN4C3=O)[C@@H]56)c3ccccc32)cc(OC)c1`, for which the IC50 came out at 6.88 µM.

Compound `Cc1ccccc1Cn1cc(/C=C2\CC[C@@H]3[C@H]4CCCN5CCC[C@H](CN3C2=O)[C@@H]45)c2ccccc21` returned an IC50 of 16.3 µM.

Consider `O=C1/C(=C/c2cn(Cc3ccc(OCc4ccc(OC(F)(F)F)cc4)cc3)c3ccccc23)CC[C@@H]2[C@H]3CCCN4CCC[C@H](CN12)[C@@H]34`, for which the IC50 was found to be 6.01 µM.

`COc1ccc(Cn2cc(/C=C3\CC[C@@H]4[C@H]5CCCN6CCC[C@H](CN4C3=O)[C@@H]56)c3ccccc32)cc1` displayed an IC50 of 8.23 µM.

`CC(C)(C)c1ccc(Cn2cc(/C=C3\CC[C@@H]4[C@H]5CCCN6CCC[C@H](CN4C3=O)[C@@H]56)c3ccccc32)cc1`: the IC50 came out at 4.57 µM.

On to `COc1ccc(Br)c(Cn2cccc2/C=C2\CC[C@@H]3[C@H]4CCCN5CCC[C@H](CN3C2=O)[C@@H]45)c1`, for which half-maximal inhibition (IC50) required 9.66 µM.

Regarding `O=C1/C(=C/c2cccn2Cc2ccc(F)cc2)CC[C@@H]2[C@H]3CCCN4CCC[C@H](CN12)[C@@H]34`, half-maximal inhibition (IC50) required 29.4 µM.

The compound `CC(C)(C)c1ccc(Cn2cccc2/C=C2\CC[C@@H]3[C@H]4CCCN5CCC[C@H](CN3C2=O)[C@@H]45)cc1` registered an IC50 of 13.6 µM.

`O=C1/C(=C/c2cccn2Cc2ccccc2Cl)CC[C@@H]2[C@H]3CCCN4CCC[C@H](CN12)[C@@H]34` returned an IC50 of 17.4 µM.

The compound `Cc1cc(C)cc(Cn2cccc2/C=C2\CC[C@@H]3[C@H]4CCCN5CCC[C@H](CN3C2=O)[C@@H]45)c1` had an IC50 of 14.8 µM.

For the compound `O=C1/C(=C/c2cn(Cc3ccc(OCc4ccc(F)cc4)cc3)c3ccccc23)CC[C@@H]2[C@H]3CCCN4CCC[C@H](CN12)[C@@H]34`, the IC50 was 4.83 µM.

Consider `O=C1/C(=C/c2cn(Cc3ccc(OCc4ccccc4)cc3)c3ccc(Br)cc23)CC[C@@H]2[C@H]3CCCN4CCC[C@H](CN12)[C@@H]34`, for which half-maximal inhibition (IC50) required 3.97 µM.

Compound `O=C1/C(=C/c2cn(Cc3ccc(OCc4ccccc4)cc3)c3cc(Cl)ccc23)CC[C@@H]2[C@H]3CCCN4CCC[C@H](CN12)[C@@H]34` registered an IC50 of 14.3 µM.

As to `O=C1/C(=C/c2cn(Cc3ccc(OCc4ccccc4)cc3)c3ccccc23)CC[C@@H]2[C@H]3CCCN4CCC[C@@H](CN12)[C@@H]34`, half-maximal inhibition (IC50) required 9.96 µM.

`O=C1/C(=C/c2cccc3c2ccn3Cc2ccc(OCc3ccccc3)cc2)CC[C@@H]2[C@H]3CCCN4CCC[C@H](CN12)[C@@H]34` yielded an IC50 of 15.2 µM.

In turn, `Cc1ccc(Cn2cccc2/C=C2\CC[C@@H]3[C@H]4CCCN5CCC[C@H](CN3C2=O)[C@@H]45)cc1` had an IC50 of 17.3 µM.

Compound `O=C1/C(=C/c2cccn2Cc2ccc(Br)cc2)CC[C@@H]2[C@H]3CCCN4CCC[C@H](CN12)[C@@H]34` registered an IC50 of 12.6 µM.

`O=C1/C(=C/c2cccn2Cc2ccc(Cl)cc2)CC[C@@H]2[C@H]3CCCN4CCC[C@H](CN12)[C@@H]34` registered a half-inhibitory concentration (IC50) of 13.5 µM.

Compound `O=C1/C(=C/c2cccn2Cc2ccccc2Br)CC[C@@H]2[C@H]3CCCN4CCC[C@H](CN12)[C@@H]34` came in with a concentration for half-maximal inhibition (IC50) of 13.5 µM.

`Cc1ccc2c(c1)c(/C=C1\CC[C@@H]3[C@H]4CCCN5CCC[C@H](CN3C1=O)[C@@H]45)cn2Cc1ccc(OCc2ccccc2)cc1` returned an IC50 of 7.71 µM.

`O=C1/C(=C/c2cccn2Cc2ccccc2)CC[C@@H]2[C@H]3CCCN4CCC[C@H](CN12)[C@@H]34` registered an IC50 of 10.9 µM.

Compound `O=C1/C(=C/c2ccc3c(ccn3Cc3ccc(OCc4ccccc4)cc3)c2)CC[C@@H]2[C@H]3CCCN4CCC[C@H](CN12)[C@@H]34` displayed a half-inhibitory concentration (IC50) of 7.25 µM.

`O=C1/C(=C/c2cn(Cc3cccc(Br)c3)c3ccccc23)CC[C@@H]2[C@H]3CCCN4CCC[C@H](CN12)[C@@H]34`: the IC50 was found to be 8.62 µM.

As to `Cc1cc(C)cc(Cn2cc(/C=C3\CC[C@@H]4[C@H]5CCCN6CCC[C@H](CN4C3=O)[C@@H]56)c3ccccc32)c1`, the midpoint of inhibition, the IC50, lay at 4.56 µM.

Take `COc1ccc(Br)c(Cn2cc(/C=C3\CC[C@@H]4[C@H]5CCCN6CCC[C@H](CN4C3=O)[C@@H]56)c3ccccc32)c1`: the IC50 came to 4.16 µM.

On to `O=C1/C(=C/c2cn(Cc3ccc(OCc4ccccc4)cc3)c3ccccc23)CC[C@@H]2[C@H]3CCCN4CCC[C@H](CN12)[C@@H]34`, for which the 50% inhibitory concentration (IC50) came out at 3.08 µM.

The compound `COc1ccc(Cn2cccc2/C=C2\CC[C@@H]3[C@H]4CCCN5CCC[C@H](CN3C2=O)[C@@H]45)cc1` returned an IC50 of 30.1 µM.

As for `O=C1/C(=C/c2cn(Cc3ccc4ccccc4c3)c3ccccc23)CC[C@@H]2[C@H]3CCCN4CCC[C@H](CN12)[C@@H]34`, half-maximal inhibition (IC50) required 12.8 µM.

In the case of `COc1ccc2c(c1)c(/C=C1\CC[C@@H]3[C@H]4CCCN5CCC[C@H](CN3C1=O)[C@@H]45)cn2Cc1ccc(OCc2ccc(Cl)cc2)cc1`, half-maximal inhibition (IC50) required 3.97 µM.

Consider `O=C1/C(=C/c2cn(Cc3ccccc3Br)c3ccccc23)CC[C@@H]2[C@H]3CCCN4CCC[C@H](CN12)[C@@H]34`, for which the IC50 amounted to 15.4 µM.

In the case of `COc1cc(Cn2cccc2/C=C2\CC[C@@H]3[C@H]4CCCN5CCC[C@H](CN3C2=O)[C@@H]45)cc(OC)c1`, 21.2 µM corresponded to half-maximal inhibition (IC50).

As to `CC(C)(C)c1cc(Cn2cccc2/C=C2\CC[C@@H]3[C@H]4CCCN5CCC[C@H](CN3C2=O)[C@@H]45)cc(C(C)(C)C)c1`, the IC50 came to 18.1 µM.

Regarding `COc1ccc2c(c1)c(/C=C1\CC[C@@H]3[C@H]4CCCN5CCC[C@H](CN3C1=O)[C@@H]45)cn2Cc1ccc(OCc2ccc(C)cc2)cc1`, it took 4.18 µM to reach half-maximal inhibition (IC50).

The compound `COc1ccc2c(c1)c(/C=C1\CC[C@@H]3[C@H]4CCCN5CCC[C@H](CN3C1=O)[C@@H]45)cn2Cc1ccc(OCc2ccc(OC(F)(F)F)cc2)cc1` gave an IC50 of 5.72 µM.

`O=C1/C(=C/c2cn(Cc3ccc(OCc4ccc(Cl)cc4)cc3)c3ccccc23)CC[C@@H]2[C@H]3CCCN4CCC[C@H](CN12)[C@@H]34`: inhibition was half-maximal at 6.17 µM (IC50).

With `COc1cccc(Cn2cc(/C=C3\CC[C@@H]4[C@H]5CCCN6CCC[C@H](CN4C3=O)[C@@H]56)c3ccccc32)c1`, the IC50 was 8.14 µM.

As for `Cc1ccccc1Cn1cccc1/C=C1\CC[C@@H]2[C@H]3CCCN4CCC[C@H](CN2C1=O)[C@@H]34`, the IC50 worked out at 25.3 µM.

Regarding `COc1ccc2c(c1)c(/C=C1\CC[C@@H]3[C@H]4CCCN5CCC[C@H](CN3C1=O)[C@@H]45)cn2Cc1ccc(OCc2ccc(F)cc2)cc1`, the IC50 stood at 3.12 µM.

`O=C1/C(=C/c2cccn2Cc2cccc(Cl)c2)CC[C@@H]2[C@H]3CCCN4CCC[C@H](CN12)[C@@H]34`: the IC50 is 16.6 µM.

`COc1ccc2c(c1)c(/C=C1\CC[C@@H]3[C@H]4CCCN5CCC[C@H](CN3C1=O)[C@@H]45)cn2Cc1ccc(OCc2ccc(Br)cc2)cc1`: the IC50 came out at 6.31 µM.

As for `O=C1/C(=C/c2cn(Cc3ccc(Cl)cc3)c3ccccc23)CC[C@@H]2[C@H]3CCCN4CCC[C@H](CN12)[C@@H]34`, the IC50 came to 6.59 µM.

In turn, `O=C1/C(=C/c2cn(Cc3ccccc3)c3ccccc23)CC[C@@H]2[C@H]3CCCN4CCC[C@H](CN12)[C@@H]34` displayed an IC50 of 6.95 µM.

As for `c1ccc(COc2ccc(Cn3ccc4ccccc43)cc2)cc1`, the IC50 is above 50 µM.

`Cc1ccc(Cn2cc(/C=C3\CC[C@@H]4[C@H]5CCCN6CCC[C@H](CN4C3=O)[C@@H]56)c3ccccc32)cc1` showed an IC50 of 9.39 µM.

Compound `COc1ccc2c(c1)c(/C=C1\CC[C@@H]3[C@H]4CCCN5CCC[C@H](CN3C1=O)[C@@H]45)cn2Cc1ccc(OCc2ccc(C(C)(C)C)cc2)cc1` registered an IC50 of 5.86 µM.

`O=C1/C(=C/c2cn(Cc3ccccc3Cl)c3ccccc23)CC[C@@H]2[C@H]3CCCN4CCC[C@H](CN12)[C@@H]34` showed an IC50 of 9.05 µM.

The compound `O=C1/C(=C/c2cn(Cc3ccc(OC(F)(F)F)cc3)c3ccccc23)CC[C@@H]2[C@H]3CCCN4CCC[C@H](CN12)[C@@H]34` displayed an IC50 of 8.73 µM.

Compound `COc1ccc2c(ccn2Cc2ccc(OCc3ccccc3)cc2)c1` registered an IC50 above 50 µM.

The compound `O=C1/C(=C/c2cccn2Cc2ccc(OCc3ccccc3)cc2)CC[C@@H]2[C@H]3CCCN4CCC[C@H](CN12)[C@@H]34` registered an IC50 of 7.22 µM.

Take `O=C1/C(=C/c2cn(Cc3c(Cl)cccc3Cl)c3ccccc23)CC[C@@H]2[C@H]3CCCN4CCC[C@H](CN12)[C@@H]34`: the IC50 was 9.78 µM.

`O=C1/C(=C/c2cccn2Cc2ccc3ccccc3c2)CC[C@@H]2[C@H]3CCCN4CCC[C@H](CN12)[C@@H]34` gave an IC50 of 16.1 µM.

`Cc1cccc(Cn2cc(/C=C3\CC[C@@H]4[C@H]5CCCN6CCC[C@H](CN4C3=O)[C@@H]56)c3ccccc32)c1` yielded an IC50 of 8.27 µM.

Consider `CC(C)(C)c1ccc(COc2ccc(Cn3cc(/C=C4\CC[C@@H]5[C@H]6CCCN7CCC[C@H](CN5C4=O)[C@@H]67)c4ccccc43)cc2)cc1`, for which the IC50 was found to be 6.07 µM.

In the case of `O=C1/C(=C/c2cn(Cc3ccc(OCc4ccc(Br)cc4)cc3)c3ccccc23)CC[C@@H]2[C@H]3CCCN4CCC[C@H](CN12)[C@@H]34`, the IC50 turned out to be 10.1 µM.

Consider `O=C1/C(=C/c2cccn2Cc2ccc(OC(F)(F)F)cc2)CC[C@@H]2[C@H]3CCCN4CCC[C@H](CN12)[C@@H]34`, for which it took 26.5 µM to reach half-maximal inhibition (IC50).

The values are drawn from ChEMBL document CHEMBL4270613, “Design, synthesis, biological evaluation and structure-activity relationship of sophoridine derivatives bearing pyrrole or indole scaffold as potential antitumor agents” (Eur J Med Chem, 2018).
